Hits are enriched below; roughly 2.3% of the tested compounds scored in any of these assays.
pPAFAH FP inh: inhibitors of human plasma PAF acetylhydrolase (pPAFAH) | 1.5% of 330,000 active | Q13093 | recombinant pPAFAH, FP-rhodamine probe fluorescence polarization | inhibition, % at 3.39 µM;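 active = inhibition above the mean inhibition across the screen plus 3 SD, cut at about 25% in these data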;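 note: inhibitors block binding of the rhodamine activity-based probe so polarization drops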
HTRA1 inhibitor: inhibitors of human serine peptidase HTRA1; Q92743; recombinant HTRA1, FP-rhodamine activity-based probe, fluorescence polarization; inhibition, % at 5.96 µM; 0.5% of 340,000 active; in the data active = inhibition above about 36%
Target sequence (Q92743 whole entry, looked up): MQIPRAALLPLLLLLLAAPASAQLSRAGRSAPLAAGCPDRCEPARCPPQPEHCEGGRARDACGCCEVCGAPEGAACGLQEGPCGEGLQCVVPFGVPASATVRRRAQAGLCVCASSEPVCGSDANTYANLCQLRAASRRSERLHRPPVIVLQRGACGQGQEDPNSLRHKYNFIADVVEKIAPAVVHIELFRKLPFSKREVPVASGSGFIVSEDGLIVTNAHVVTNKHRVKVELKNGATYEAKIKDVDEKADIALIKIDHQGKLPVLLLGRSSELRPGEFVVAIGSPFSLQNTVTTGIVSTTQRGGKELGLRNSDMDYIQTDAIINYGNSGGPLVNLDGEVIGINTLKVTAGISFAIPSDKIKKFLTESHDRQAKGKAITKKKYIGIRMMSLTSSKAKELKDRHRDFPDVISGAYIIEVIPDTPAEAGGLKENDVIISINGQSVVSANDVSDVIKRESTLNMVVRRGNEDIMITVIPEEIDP
mABHD4 FP: inhibits mouse alpha/beta hydrolase domain 4; 0.54% of 370,000 active; inhibition, % at 8.92 µM; purified mABHD4, FP-Rh probe fluorescence polarization; AID 720543;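 active = inhibition exceeding the mean over every tested compound plus 3 SD, cut at about 30% in these data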
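Test system: mABHD4 protein; Read-out basis: % inhibition; Incubation: 45 min + 60 min at 25 °C; Repeats: single replicate; Technique: fluorescence polarization with parallel and perpendicular emission, 525/598 nm; Compound: 8.92 µM, single dose; Benchmarks: full inhibition S159A mutant plus DMSO, zero as sample-well median.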
SIAE inh: blocks human sialic acid acetylesterase; inhibition, % at 9.66 µM; 0.69% of 370,000 active; AID 1053197; SIAE FP-Rh probe binding, fluorescence polarization;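 active = inhibition above a cutoff: mean of compounds within the control limits plus 3 SD of those, cut at about 17% in these data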
TCR CD3 inh: human TCR-CD3 binding inhibition; TAMRA-labeled TCR probe fluorescence, biochemical; inhibition, % at 9.4 µM; 0.37% of 360,000 active; AID 651800; in the data active = inhibition above about 19%;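 note: recombinant mutant TCR 2C K166C tagged with TAMRA read by polarization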
Numbers stand for hits; 0 = inactive; - = no result shown.

SMILES	pPAFAH FP inh	HTRA1 inhibitor	mABHD4 FP	SIAE inh	TCR CD3 inh
COc1ccc(NS(=O)(=O)c2cccc(C(=O)NNC(=O)CNC(=O)c3ccc(C)cc3)c2)cc1	34	0	0	0	0
O=C1OC(c2cccs2)=N/C1=C\c1ccc(-c2cccc(Cl)c2)o1	30	0	0	0	0
COC(=O)[C@]12C[C@H](CC(=O)NCCc3ccccc3OC)C(=O)N(Cc3ccc4c(c3)OCO4)C1=C[C@H](C(C)C)O[C@@H]2C1CC1	-	-	0	0	-
O=c1c(OC2OC(CO)C(O)C(O)C2O)c(-c2ccc(O)c(O)c2)oc2cc(O)cc(O)c12 (stereo not drawn)	29	0	0	0	0
Cc1ccc(S(=O)(=O)NCC(=O)N2CCN(c3ccccn3)CC2)s1	-	-	0	0	-
CCOc1ccc(Br)cc1S(=O)(=O)Nc1ccc(C(=O)Nc2ccccc2OC)cc1	29	0	0	0	0
COc1ccc(-c2ccc3c(N)c(C(=O)c4ccc(OC)c(OC)c4)sc3n2)cc1	0	0	0	0	0
CN(Cc1ccccc1)C(=O)OCc1cn(Cc2ccc(C(F)(F)F)cc2)nn1	-	-	0	0	-
CC(CS(=O)(=O)c1ccc2c(c1)NC(=O)CS2)C(=O)N1CCN(c2cccc(Cl)c2)CC1 (stereo not drawn)	25	0	0	0	0
CCOC(=O)C(=C1Nc2ccccc2N1)n1c(-c2cnccn2)nc2ccccc21	-	-	0	0	0
Cc1ccc(-c2c(C(=O)Nc3ccccc3C)c(C)[nH]c(=S)c2C#N)o1	27.3	-	0	0	0
C=CCN=C1NC(c2ccccc2)C(C(=O)OC)=C(C)N1Cc1cccc(C(F)(F)F)c1 (stereo not drawn)	-	-	0	0	0
Nc1ccc(O)c(-c2nc3ccccc3s2)c1	34	0	0	0	0
CN1CCN(c2cc(N3CCN(C(=O)c4ccco4)CC3)c3c4c(onc24)-c2ccccc2C3=O)CC1	0	63	-	-	-
Cn1cc([N+](=O)[O-])c(C(=O)N/N=C/c2ccc([N+](=O)[O-])cc2)n1	0	0	0	0	0
COc1ccc(NC(=O)COC(=O)c2ccc(O)cc2)c([N+](=O)[O-])c1	28	0	0	0	0
COC(=O)[C@]1(C)N[C@H](c2ccc(-c3ccc(Cl)c(Cl)c3)c(OC)c2)[C@@H]2C(=O)N(C)C(=O)[C@@H]21	30	0	0	0	0
Cc1ccc(C(=O)OCC(=O)NC2CCCc3ccccc32)o1 (stereo not drawn)	0	0	0	0	0
O=c1oc2ccccc2nc1/C=C(\O)c1ccc(Br)cc1	0	0	-	-	-
Cc1ccc(NC(=O)COC(=O)CC2CCCC2)cc1F	30	0	0	0	0
O=C(O)c1ccccc1C(=O)Nc1cc(C(F)(F)F)ccc1N1CCCC1	30	0	0	0	0
NC(=S)n1[nH]c(-c2ccc([N+](=O)[O-])cc2)c(N=Nc2ccc(O)cc2)c1=O	31.9	0	0	0	0
COc1ccc2c(-c3ccccc3)cc(SCC(N)=O)nc2c1	33	0	0	0	0
CCCSc1nc2sc3c(c2c(=O)[nH]1)CCN(Cc1ccccc1)C3	0	0	-	-	-
C[C@@H](NC(=O)[C@H]1O[C@@H](n2cnc3c(N)ncnc32)[C@H](O)[C@@H]1O)c1cccc2ccccc12	-	-	0	0	0
SMILES	pPAFAH FP inh	HTRA1 inhibitor	mABHD4 FP	SIAE inh	TCR CD3 inh
CC(C)(C)c1ccc(C(=O)NC(=S)NNC(=O)c2cccs2)cc1	0	0	0	0	0
Cc1ccc(S(=O)(=O)N2CCCC2C(=O)N2CCN(c3ccccc3)CC2)cc1 (stereo not drawn)	-	-	0	0	-
CN1C2=N[C@@H](c3ccc4c(c3)OCO4)CC(=O)N2/C(=C\c2ccccc2)[C@H]1c1ccccc1	-	-	0	0	-
O=[N+]([O-])c1cccc(NCCCN2CCC(C(O)(c3ccccc3)c3ccccc3)CC2)c1	-	-	0	0	-
Cc1ccc(N(CC(=O)Nc2ccc(-c3nc4ccc(C)cc4s3)cc2)S(C)(=O)=O)cc1	0	0	0	0	0
CC1(OC(=O)CCc2ccccc2)C(=O)C=C2C=C(c3ccc(C#N)cc3)N(c3ccccc3)C=C2C1=O (stereo not drawn)	0	0	0	0	0
COC(=O)c1ccc(CSc2nc3scc(-c4cccs4)c3c(=O)[nH]2)o1	29	0	0	0	0
COc1ccc(C(=O)c2sc3nc(-c4ccccc4)ccc3c2N)cc1OC	30	0	0	0	0
O=C(CSc1nnc(COc2ccccc2)n1-c1ccc(Cl)cc1)Nc1ccccc1-c1ccccc1	-	-	0	0	-
CN(CC(=O)Nc1ccc(F)cc1)C(=O)c1cccc(NS(=O)(=O)c2ccccc2)c1	29	0	0	0	0
CCc1cc2cc(C)ccc2nc1SCC(=O)NC1CCCC1	30.3	0	0	0	0
CN(CCO)c1cccc2c1S(=O)(=O)N[C@H](Cc1ccccc1)CO2	-	-	0	0	0
NC(=O)Nc1ccc(Oc2c(F)c(F)c(F)c(F)c2F)cc1	29.3	0	0	0	0
CC(=O)N1CCc2cc(S(=O)(=O)NC3CCN(C(=O)CCl)CC3)ccc21	-	-	0	0	-
Clc1ccc([C@H]2OC[C@@]3(CNCc4ccc5c(c4)OCO5)CS[C@H](c4ccc(Cl)cc4)N23)cc1	-	-	0	0	-
COc1ccc(-c2cc(C3CC3)nc3sc(C#N)c(N)c23)cc1	31	0	0	0	0
O=C(COC(=O)c1ccc2c(c1)C(=O)N(CCc1ccccc1)C2=O)Nc1ccc(OC(F)F)cc1	25	0	0	0	0
C=CCN(CC#CC(=C)C)Cc1ccccc1	-	-	0	0	-
CCN1C(=O)[C@@H]2[C@@H](c3ccc(SC4CCCCC4)cc3)N3CCC[C@@]3(C(=O)OC)[C@@H]2C1=O	29	0	0	0	0
COC(=O)[C@]12C[C@H](CC(=O)NCCc3ccccc3OC)C(=O)N(Cc3cccc4ccccc34)C1=C[C@H](COCc1ccccc1)O[C@@H]2C	-	-	0	0	-
Cc1cccc(CS(=O)(=O)Cc2ccc(C(=O)NCc3ccco3)o2)c1	24.8	0	0	0	0
COc1ccc(NS(=O)(=O)c2cccc(C(=O)NCC(c3ccco3)N3CCCCC3)c2)cc1 (stereo not drawn)	31	0	0	0	0
COc1ccc2nc(C)cc(N/N=C/c3ccccc3)c2c1	0	0	-	-	-
O=C(N[C@H](C(=O)N1CCC[C@H]1C(=O)NCc1ccccc1)c1ccccc1)c1ccccc1	-	-	0	0	0
O=S(=O)(Nc1ccc(S(=O)(=O)Nc2cccc3ccccc23)cc1)c1ccccc1	33.0	0	0	0	0
COc1ccc(C(C)(O)c2nc(-c3cccc(O)c3)cs2)cc1 (stereo not drawn)	-	-	0	0	0
COC(=O)C1CN(Cc2cn(Cc3ccc(Cl)cc3)nn2)CCS(=O)(=O)N1Cc1ccc(C)cc1 (stereo not drawn)	-	-	0	0	-
N#Cc1cccc(C(=O)N2CCC(Oc3cccnc3)CC2)c1	-	-	0	0	-
O=C(NCc1ccccc1)c1cc(C2CCCN(S(=O)(=O)c3ccccc3)C2)on1 (stereo not drawn)	-	-	0	0	0
Cc1nnc(SCc2ccccc2)[nH]c1=O	34	0	0	0	0
